Only some compounds are listed: those with a hit (about 2.7% of all), similar ones and a draw of the others.
bovine MsrA act = bovine MsrA enzyme activators, primary screen, biochemical, absorbance, HTS. Methionine sulfoxide reductase A (Bos taurus). 360,000 compounds, 0.3% hits. purified bovine MsrA, absorbance read-out. activation, % at 10.6 µM; in the data active means activation above about 7.5%;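 further: 0% = vehicle and 100% = reference activator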
MsrA inh = bovine MsrA enzyme inhibitors, primary screen, biochemical, absorbance, HTS | Methionine sulfoxide reductase A (Bos taurus) | AID 651718, 2012 | inhibition, % at 15.5 µM | purified bovine MsrA, absorbance read-out | 360,000 compounds, 0.75% hits; in the data active means inhibition above about 4.5%;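 further: 0% = vehicle wells with enzyme and 100% = reference inhibitor wells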
NR1D1 modulator = modulators of Rev-erb alpha DNA binding, primary screen, biochemical, FITC-DNA, fluorescence polarization, uHTS; Nuclear receptor subfamily 1 group D member 1 (Homo sapiens), P20393; Rev-erbα–FITC-DNA binding, 90 min; activity, % at 10 µM; 370,000 compounds, 0.79% hits; AID 1259318, 2017;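 active means activity above about 14%, limit read from the data; passing the limit was not always enough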;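 further: 0% = DMSO wells with 35 nM protein and 100% = DMSO wells with 750 nM protein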
Target sequence (P20393 whole entry, looked up): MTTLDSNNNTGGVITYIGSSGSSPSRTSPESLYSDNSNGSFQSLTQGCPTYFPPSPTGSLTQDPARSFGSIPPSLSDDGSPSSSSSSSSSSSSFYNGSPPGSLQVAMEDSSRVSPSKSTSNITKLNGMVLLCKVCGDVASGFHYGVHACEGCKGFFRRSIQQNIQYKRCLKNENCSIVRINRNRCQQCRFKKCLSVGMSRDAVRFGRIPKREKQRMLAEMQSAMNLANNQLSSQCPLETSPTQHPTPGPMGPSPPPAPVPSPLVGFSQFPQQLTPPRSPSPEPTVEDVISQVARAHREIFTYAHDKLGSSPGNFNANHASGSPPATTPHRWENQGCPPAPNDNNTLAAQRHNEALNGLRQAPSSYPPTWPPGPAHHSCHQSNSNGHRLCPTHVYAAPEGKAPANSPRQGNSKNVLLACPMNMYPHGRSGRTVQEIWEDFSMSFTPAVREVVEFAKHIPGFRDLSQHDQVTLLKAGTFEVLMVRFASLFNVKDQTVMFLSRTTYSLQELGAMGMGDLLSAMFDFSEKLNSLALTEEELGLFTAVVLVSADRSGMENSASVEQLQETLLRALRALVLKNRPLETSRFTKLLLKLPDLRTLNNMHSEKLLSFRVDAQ
HGIII-sPLA2 inh = human group III sPLA2 inhibitors, primary screen, biochemical, QFRET, BODIPY PC-A2 liposome substrate; AID 743126, 2013; Group 3 secretory phospholipase A2 (Homo sapiens), Q9NZ20; QFRET BODIPY PC-A2 liposome hydrolysis, fluorescence; inhibition, % at 12.2 µM; 370,000 compounds, 0.56% hits;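 active means inhibition above mean plus 3 SD of compounds lying within the high and low control bounds, cut at about 19% in these data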;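 further: 0% = median of test compound wells and 100% = no enzyme DMSO wells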
ARFGAP1 inh = inhibitors of rat ARFGAP1 GAP activity, primary screen, biochemical, fluorescence polarization, GDP tracer; ADP-ribosylation factor GTPase-activating protein 1 (Rattus norvegicus), Q62848; 360,000 compounds, 0.26% hits; inhibition, % at 16.5 µM; Arfgap1-stimulated ARF1 GTP hydrolysis, GDP FP detection;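 active means inhibition above a per-plate limit, mean inhibition of low control wells plus 3 SD, cut at about 25% in these data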;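 further: 0% = DMSO wells with enzyme and 100% = wells lacking Arfgap1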
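Material: truncated rat Arfgap1 GAP domain; Incubation: compound-enzyme preincubation 20 min, reaction 120 min, detection 60 min, 25 °C; Read-out: percent inhibition of Arfgap1-stimulated GTP hydrolysis; Technique: FP, GDP Alexa 633 tracer displaced from anti-GDP antibody, 620/688 nm; Controls: No-Arfgap1 wells (100%) versus DMSO full-reaction wells (0%); Replication: single well per compound.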
ASAP1 GAP inh = inhibitors of human ASAP1 ArfGAP activity, primary screen, biochemical, fluorescence polarization | inhibition, % at 16.5 µM | 360,000 compounds, 0.19% hits | ASAP1-stimulated ARF1 GTP hydrolysis, GDP FP detection | AID 624377, 2012 | Arf-GAP with SH3 domain, ANK repeat and PH domain-containing protein 1 (Homo sapiens), …; in the data active means inhibition above about 25%;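 further: 0% = vehicle with enzyme and substrate and 100% = no enzyme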
NR1D1 mod conf = modulators of Rev-erb alpha DNA binding, confirmation, biochemical, FITC-DNA, fluorescence polarization, single point; shares compounds with NR1D1 modulator; 90 min; activation, % at 25 µM; 3,000 compounds, 61% hits; AID 1259319, 2017;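 active means activation at or above a set limit, or at least 3 SD above the negative control mean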;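 further: 0% = 35 nM protein with DMSO and 100% = 750 nM protein high control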
RORg DNA counter = modulation of RORgamma DNA binding, dose response, counter-screen for Rev-erb alpha modulator project, biochemical, fluorescence polarization, FITC-DNA. shares compounds with NR1D1 modulator. purified RORgamma protein-FITC-DNA binding. IC50, µM. 910 compounds, 8% hits;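 active means Compounds whose fitted half-maximal concentration for disrupting protein-DNA binding is below 10 micromolar; the record names Rev-erb in its text, so the target is in doubt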
Numbers without * were called inactive; i = inactive; x = no result shown.

SMILES	bovine MsrA act	MsrA inh	NR1D1 modulator	HGIII-sPLA2 inh	ARFGAP1 inh	ASAP1 GAP inh	NR1D1 mod conf	others
Cc1ccc(NC2=CC(=O)C(=O)c3ccccc32)c(C)c1	-2.4	0.0	-6.1	5.0	9.4	5.7	x
CC12CCC(C(=O)NCCCN3CCOCC3)(OC1=O)C2(C)C (stereo not drawn)	-0.7	1.8	-1.3	8.2	3.3	-2.6	x
Cc1cc(C)c2c(n1)sc1c(-c3ccccc3)c(C#N)c(N)nc12	-2.6	0.1	23.1*	2.3	-5.0	3.4	4.2
CC1CN(C(=O)N2c3ccccc3Sc3ccccc32)C(C)CC1=O (stereo not drawn)	0.3	0.3	43.8*	-22.8	-2.1	6.1	60.4*
COc1ccc(S[C@]2(C(=O)N3CCOCC3)CC(=O)N(C(=O)C3CC3)[C@@H]2c2ccc(OC)cc2)cc1	x	x	-6.0	-4.6	x	x	x
Cc1ccc(N/N=C(\C#N)C(=N)N2CCOCC2)cc1	-2.9	2.5	7.5	0.5	-5.6	-13.6	x
O=C(CCc1ccccc1-c1ccccc1CCNC(=O)COCc1ccccc1)NCc1ccccc1	x	x	-0.5	-18.2	x	x	x
Cc1cc(C(=O)Nc2ccc(S(=O)(=O)Nc3onc(C)c3C)cc2)cs1	-10.0	-0.2	-1.7	-14.1	-4.1	10.9	x
O=C(O)CCCNC(=O)CCCNC(=O)C(c1ccccc1)c1ccccc1	-0.9	0.2	8.6	13.2	10.5	-16.6	x
COc1ccc(CNC(=O)CS(=O)(=O)Cc2nc(-c3cccc(OC)c3)oc2C)cc1	-3.9	1.9	24.7*	-4.1	-2.0	2.1	22.4*
CCOc1ccc(-c2nnc(-c3ccncc3)o2)cc1	-2.4	2.0	-5.0	1.6	3.0	-10.9	x
CCN1CCN(Cc2ccc(NC(=O)c3ccc(C)c(NC(=O)C(=O)c4c[nH]c5ccccc45)c3)cc2C(F)(F)F)CC1	-0.7	-1.4	2.5	-29.5	10.7	9.7	x
CC(=O)Nc1sc(C)c(C)c1C(=O)OCC(=O)NCc1ccc(Cl)cc1	-2.6	1.6	23.9*	3.7	1.8	1.1	8.5
O=C(COC(=O)c1ccccc1C(=O)c1ccc(Cl)cc1)NC(c1ccccc1)c1ccccc1	-10.9	0.2	35.3*	13.1	13.2	15.6	9.2
Cc1ccc(Cl)cc1N1CCN(Cc2nc3c(c(=O)[nH]c(=O)n3C)n2CCc2ccccc2)CC1	-1.0	1.0	2.4	-2.5	-7.3	4.5	x
COC(=O)c1ccc2c(=O)n3c(nc2c1)SCC(c1ccccc1)=N3	-0.5	-0.9	80.2*	8.4	14.3	14.7	4.1
COc1ccc2cc(/C=N/NC(=O)CN(c3ccccc3C)S(=O)(=O)c3ccccc3)c(Cl)nc2c1	-4.4	-0.7	29.3*	1.1	-4.1	-10.5	7.7
CCc1ccc(Nc2nc(C)cc(C)n2)cc1	-2.1	-0.2	2.8	0.5	-7.6	4.5	x
CCC1CCc2sc(C(=O)Nc3cc(S(=O)(=O)N4CCOCC4)ccc3OC)cc2C1 (stereo not drawn)	x	x	-13.3	3.1	x	x	x
Cc1cc(Br)c2nc(-c3ccc(F)cc3)c(Cc3cccc(Cl)c3)n2c1	x	-0.4	28.7*	-4.1	12.4	1.5	13.0*
COc1ccccc1C(=O)O/N=C1/CCCc2c1ccc(OC)c2[N+](=O)[O-]	-5.7	-0.6	x	-6.1	-9.8	-15.1	x
Fc1cnc(N2CCc3ccccc32)nc1N1CCc2ccccc21	-5.9	-1.1	56.8*	5.5	-8.3	5.2	137.0*	RORg DNA counter=>40
CCCNC(=O)C1(C)CCCN(Cc2ccc(-c3ccccc3)o2)C1 (stereo not drawn)	-0.1	0.6	2.3	-17.2	-3.4	-7.5	x
Cc1ccc(N(Cc2cc3ccc(C)cc3[nH]c2=O)S(=O)(=O)c2ccccc2)c(C)c1	-7.3	1.1	14.9*	-1.1	5.3	-4.7	9.0
O=C(O)c1cc(-c2ccc(/C=C3/SC(=S)N(Cc4ccccc4)C3=O)o2)ccc1Cl	-3.1	0.9	21.5*	-1.5	4.3	-12.8	18.0
SMILES	bovine MsrA act	MsrA inh	NR1D1 modulator	HGIII-sPLA2 inh	ARFGAP1 inh	ASAP1 GAP inh	NR1D1 mod conf	others
CCN(CC)c1ccc(N=Nc2ncn[nH]2)cc1	-2.9	0.4	26.4*	-25.3	2.9	-0.4	26.5*
CN(C(=O)[C@@H]1CC=C[C@@H]2CCN(C3CCCCC3)C(=O)[C@@H]21)c1ccccc1	x	x	-5.0	3.6	x	x	x
Cc1cccc(Cn2cc(COC(=O)Nc3ccc(F)cc3)nn2)c1	x	x	0.7	-9.0	x	x	x
Cc1cc(C)c2nc(SCC(=O)Nc3ccccc3N3CCOCC3)c(C#N)cc2c1	-10.6	-0.7	65.0*	5.5	-0.6	-8.0	32.2*	RORg DNA counter=>40
COC1=CC(=O)OC(c2ccccc2C(F)(F)F)C1 (stereo not drawn)	x	-0.2	4.5	0.9	3.5	-8.2	x
Cc1nn2c(N)c(C#N)cnc2c1-c1ccc(Cl)cc1	-6.3	-0.8	50.6*	5.7	1.3	1.6	33.8*	RORg DNA counter=>40
O=C(Cn1c(=S)[nH]c2ccccc2c1=O)NCCc1ccccc1	6.7	0.1	31.1*	9.2	5.1	-9.9	30.9*	RORg DNA counter=>40
O=C(NC(=S)NNC(=O)c1ccc(Cl)cc1Cl)c1cccnc1	-1.3	-1.2	3.9	3.1	10.6	1.5	x
COC(=O)CSc1nnc(-c2ccc(NS(=O)(=O)c3c(C(C)C)cc(C(C)C)cc3C(C)C)cc2)o1	x	x	-1.4	-52.2	x	x	x
O=C(Nc1ccc(Cl)c(Cl)c1)c1ccc(Cl)c(Cl)c1	0.9	0.7	2.9	9.8	4.1	4.3	x
O=C(O)c1cc(-c2ccc3c(c2)OCO3)nc2ccc(Cl)cc12	-7.3	3.2	-2.2	-3.6	6.9	1.6	x
